Test results reported in ChEMBL document CHEMBL1921735, “Antibacterial optimization of 4-aminothiazolyl analogues of the natural product GE2270 A: identification of the cycloalkylcarboxylic acids” (J Med Chem, 2011).
In brackets after ≈: the same amount, converted by molar mass. Activity calls are given as the source filed them.

Assays:
Staphylococcus aureus [1] = test: Antibacterial activity against methicillin-resistant Staphylococcus aureus isolate A4.018 by CLSI M07-A8 method; type: functional
Enterococcus faecalis = test: Antibacterial activity against Enterococcus faecalis ATCC 29212 by CLSI M07-A8 method; type: functional
How it was run: (§1)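 Broth microdilution MIC run per CLSI M07-A8 (2009).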

Staphylococcus aureus [2] = test: Antibacterial activity against GE2270-A-resistant Staphylococcus aureus harboring tufA G258D mutant gene by CLSI M07-A8 method; type: functional
Streptococcus pneumoniae = test: Antibacterial activity against Streptococcus pneumoniae by CLSI M07-A8 method; type: functional, organism-based; how it was run: as §1
Streptococcus pyogenes = test: Antibacterial activity against Streptococcus pyogenes ATCC BAA-595 by CLSI M07-A8 method; type: functional; how it was run: as §1
Enterococcus faecium = test: Antibacterial activity against Enterococcus faecium 7130724 by CLSI M07-A8 method; type: functional; how it was run: as §1

SMILES	MIC (Staphylococcus aureus [1]) [µg/mL]	MIC (Enterococcus faecalis) [µg/mL]	Activity (Staphylococcus aureus [2])	Activity (Streptococcus pneumoniae)	MIC (Streptococcus pyogenes) [µg/mL]	MIC (Enterococcus faecium) [µg/mL]	MIC (Staphylococcus aureus [2]) [µg/mL]
CNC(=O)C[C@@H]1NC(=O)c2csc(n2)-c2ccc(-c3nc(NC(=O)CC[C@H](N)C(=O)O)cs3)nc2-c2csc(n2)-c2csc(n2)[C@H]([C@@H](O)c2ccccc2)NC(=O)CNC(=O)c2nc(sc2COC)[C@H](C(C)C)NC(=O)c2nc1sc2C	> 32	> 32	inactive	Active	> 32	> 32	–
CNC(=O)C[C@@H]1NC(=O)c2csc(n2)-c2ccc(-c3nc(NC(=O)CC(=O)O)cs3)nc2-c2csc(n2)-c2csc(n2)[C@H]([C@@H](O)c2ccccc2)NC(=O)CNC(=O)c2nc(sc2COC)[C@H](C(C)C)NC(=O)c2nc1sc2C	1 (≈ 0.846 µM)	1 (≈ 0.846 µM)	inactive	Active	8 (≈ 6.77 µM)	2 (≈ 1.69 µM)	–
CNC(=O)C[C@@H]1NC(=O)c2csc(n2)-c2ccc(-c3nc(NS(C)(=O)=O)cs3)nc2-c2csc(n2)-c2csc(n2)[C@H]([C@@H](O)c2ccccc2)NC(=O)CNC(=O)c2nc(sc2COC)[C@H](C(C)C)NC(=O)c2nc1sc2C	2 (≈ 1.7 µM)	2 (≈ 1.7 µM)	–	Active	> 32	4 (≈ 3.41 µM)	> 32
CNC(=O)C[C@@H]1NC(=O)c2csc(n2)-c2ccc(-c3nc(NC(=O)CCC(=O)O)cs3)nc2-c2csc(n2)-c2csc(n2)[C@H]([C@@H](O)c2ccccc2)NC(=O)CNC(=O)c2nc(sc2COC)[C@H](C(C)C)NC(=O)c2nc1sc2C	0.25 (≈ 0.209 µM)	0.25 (≈ 0.209 µM)	inactive	Active	4 (≈ 3.34 µM)	0.5 (≈ 0.418 µM)	–
CNC(=O)C[C@@H]1NC(=O)c2csc(n2)-c2ccc(-c3nc(NS(N)(=O)=O)cs3)nc2-c2csc(n2)-c2csc(n2)[C@H]([C@@H](O)c2ccccc2)NC(=O)CNC(=O)c2nc(sc2COC)[C@H](C(C)C)NC(=O)c2nc1sc2C	4 (≈ 3.4 µM)	2 (≈ 1.7 µM)	–	Active	> 32	4 (≈ 3.4 µM)	> 32
CNC(=O)C[C@@H]1NC(=O)c2csc(n2)-c2ccc(-c3nc(NC(=O)OC4CC(C)(C)NC(C)(C)C4)cs3)nc2-c2csc(n2)-c2csc(n2)[C@H]([C@@H](O)c2ccccc2)NC(=O)CNC(=O)c2nc(sc2COC)[C@H](C(C)C)NC(=O)c2nc1sc2C	1 (≈ 0.781 µM)	1 (≈ 0.781 µM)	inactive	Active	8 (≈ 6.25 µM)	0.5 (≈ 0.391 µM)	–
CNC(=O)C[C@@H]1NC(=O)c2csc(n2)-c2ccc(-c3nc(NC(=O)OCCCCCN)cs3)nc2-c2csc(n2)-c2csc(n2)[C@H]([C@@H](O)c2ccccc2)NC(=O)CNC(=O)c2nc(sc2COC)[C@H](C(C)C)NC(=O)c2nc1sc2C	1 (≈ 0.816 µM)	0.5 (≈ 0.408 µM)	inactive	Active	8 (≈ 6.53 µM)	0.5 (≈ 0.408 µM)	–
CNC(=O)C[C@@H]1NC(=O)c2csc(n2)-c2ccc(-c3nc(NC(=O)NCCCC(=O)O)cs3)nc2-c2csc(n2)-c2csc(n2)[C@H]([C@@H](O)c2ccccc2)NC(=O)CNC(=O)c2nc(sc2COC)[C@H](C(C)C)NC(=O)c2nc1sc2C	1 (≈ 0.816 µM)	1 (≈ 0.816 µM)	inactive	Active	16 (≈ 13.1 µM)	4 (≈ 3.26 µM)	–
CNC(=O)C[C@@H]1NC(=O)c2csc(n2)-c2ccc(-c3nc(NC(=O)COCC(=O)O)cs3)nc2-c2csc(n2)-c2csc(n2)[C@H]([C@@H](O)c2ccccc2)NC(=O)CNC(=O)c2nc(sc2COC)[C@H](C(C)C)NC(=O)c2nc1sc2C	0.5 (≈ 0.412 µM)	0.5 (≈ 0.412 µM)	inactive	Active	4 (≈ 3.3 µM)	2 (≈ 1.65 µM)	–
